From ChEMBL document CHEMBL1125801, “Fluorinated colchicinoids: antitubulin and cytotoxic properties” (J Med Chem, 1991)

Columns and labels:
P388 [1] = experiment: Cytotoxic activity against P388 mouse lymphocytic leukemia cell line; format: functional; conditions: read-out: ED50 (the source's name)
Tubulin (Bos taurus) [2] = target: T1, Tubulin (Bos taurus) (UniProt Q6B856+Q862L2+Q862F3); conditions: at 2 µM
J774.2 [3] = experiment: Cytotoxic activity against mouse macrophage cell line J774.2; format: functional; conditions: read-out: ED50 (the source's name)
J774 [4] = experiment: Cytotoxic activity against mouse macrophage cell line J7.VBL-1; format: functional; conditions: read-out: ED50 (the source's name)
Tubulin (Bos taurus) [5] = target: T1, Tubulin (Bos taurus); conditions: at 2 µM; remark: listed apart in the source
P388 [6] = experiment: Cytotoxic activity against P388 mouse lymphocytic leukemia cell line (doxorubicin resistant).; format: functional; conditions: read-out: ED50 (the source's name)
Tubulin (Bos taurus) [7] = target: T1, Tubulin (Bos taurus); conditions: at 5 µM
[8] = Partition coefficient (logP); format: physicochemical; conditions: octanol/water
J774 [9] = experiment: (§1) Cytotoxic activity against mouse macrophage cell line J7.COL-100.; format: functional; conditions: read-out: ED50 (the source's name)
Tubulin (Bos taurus) [10] = target: T1, Tubulin (Bos taurus); conditions: at 5 µM; remark: listed apart in the source
[11] = Retention time of the compound.; format: ADME
[12] = Retention time of the compound; NT-Not Tested; format: ADME
J774 [13] = experiment: as §1; format: functional; conditions: J774, read-out: ED50
How it was run: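 Colchicine-resistant variant of mouse macrophage-like J774.2, kept in 100 μM colchicine. Cells were exposed with or without drug in triplicate per concentration for 72 h, ending before controls reached confluency, and then living cells were counted.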

J774.2 [14] = experiment: Cytotoxic activity against mouse macrophage cell line J774.2 after 72 hr; format: functional; conditions: J774.2, 72 h, read-out: ED50 (the source's name)
How it was run: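 Mouse macrophage-like J774.2 (wild type) cells were incubated with or without drug for 72 h, before controls reached confluency, in triplicate per concentration.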

Structure (SMILES) | ITP (Tubulin (Bos taurus) [2]) [%] | ITP (Tubulin (Bos taurus) [5]) [%] | ITP (Tubulin (Bos taurus) [7]) [%] | logP [8] | ITP (Tubulin (Bos taurus) [10]) [%] | tR [11] [min] | ITP (Tubulin (Bos taurus) [7]; at 100 µM) [%] | EC50 (P388 [1]) [µM] | EC50 (J774.2 [3]) [µM] | EC50 (J774 [4]) [µM] | EC50 (P388 [6]) [µM] | EC50 (J774 [9]) [µM] | tR [12] [min] | EC50 (J774 [13]) [µM] | EC50 (J774.2 [14]) [µM]
COc1cc2c(c(OC)c1OC)-c1ccc(=O)c(OC)cc1C(NC(C)=O)CC2 (configuration not stated) | – | – | – | 1 | – | – | – | 15 | 5.6 | > 50 | 15 | – | 3.9 | – | –
COc1cc2c(c(OC)c1OC)-c1ccc(OC)c(=O)cc1[C@@H](NC(C)=O)CC2 [COLCHICINE] | – | – | – | 0.6 | – | 3.9 | – | 0.012 | 0.06 | 17 | 0.47 | 200 | – | – | –
COc1cc2c(c(OC)c1O)-c1ccc(OC)c(=O)cc1C(NC(=O)C(F)(F)F)CC2 (configuration not stated) | 17 | 24 | 35 | 1.67 | 47 | 3.8 | – | 0.04 | 0.04 | 5 | 0.12 | 10.5 | – | – | –
COc1cc2c(c(OC)c1OC)-c1ccc(=O)c(O)cc1C(NC(C)=O)CC2 (configuration not stated) | – | – | – | 1.2 | – | – | – | 1.2 | 3.1 | > 50 | 10 | – | – | > 1000 | –
COc1cc2c(c(OC)c1O)-c1ccc(OC)c(=O)cc1C(NC(C)=O)CC2 (configuration not stated) | – | – | – | 0.48 | – | 3 | – | 0.095 | 0.3 | 62.5 | 1.22 | 140 | – | – | –
COc1cc2c(c(OC)c1OC)-c1ccc(=N)c(O)cc1C(NC(C)=O)CC2 (configuration not stated) | – | – | – | 0.3 | – | 4 | – | 0.013 | 0.02 | 15 | 0.4 | 70 | – | – | –
COc1c(O)cc2c(c1OC)-c1ccc(SC)c(=O)cc1C(NC(C)=O)CC2 (configuration not stated) | – | – | – | 1.43 | – | 3.8 | – | – | – | – | – | – | – | – | –

Now from value to compound, other results behind:

ITP (Tubulin (Bos taurus) [2]) [%] | ITP (Tubulin (Bos taurus) [5]) [%] | ITP (Tubulin (Bos taurus) [7]) [%] | logP [8] | ITP (Tubulin (Bos taurus) [10]) [%] | tR [11] [min] | ITP (Tubulin (Bos taurus) [7]; at 100 µM) [%] | Structure (SMILES) | EC50 (P388 [1]) [µM] | EC50 (J774.2 [3]) [µM] | EC50 (J774 [4]) [µM] | EC50 (P388 [6]) [µM] | EC50 (J774 [9]) [µM] | tR [12] [min] | EC50 (J774 [13]) [µM] | EC50 (J774.2 [14]) [µM]
42 | 48 | 82 | 2.32 | 79 | 5.7 | – | COc1cc2c(c(OC)c1OC)-c1ccc(=N)c(O)cc1C(NC(=O)C(F)(F)F)CC2 (configuration not stated) | 0.013 | 0.01 | 1.3 | 0.06 | 4.5 | – | – | –
– | – | – | 2.08 | – | – | 10 | COc1cc2c(c(OC)c1OC)-c1ccc(=O)c(OC)cc1C(NC(=O)C(F)(F)F)CC2 (configuration not stated) | 1.5 | 3.9 | > 20 | 13 | – | 5.9 | – | –
15 | 30 | 45 | 1.36 | 35 | 10.6 | – | COc1cc2c(c(OC)c1OC)-c1cc/c(=N/CC(F)(F)F)c(O)cc1C(NC(=O)C(F)(F)F)CC2 (configuration not stated) | 0.05 | – | 2.9 | 0.09 | 8.8 | – | – | 0.2
– | – | – | 1.45 | – | 7.4 | – | COc1cc2c(c(OC)c1OC)-c1cc/c(=N/CC(F)(F)F)c(O)cc1C(NC(C)=O)CC2 (configuration not stated) | 0.051 | 0.19 | 17 | 0.9 | 50 | – | – | –
– | – | – | 2.34 | – | 7.5 | – | CC/N=c1/ccc2c(cc1O)C(NC(C)=O)CCc1cc(OC)c(OC)c(OC)c1-2 (configuration not stated) | 0.005 | 0.01 | 1.9 | 0.32 | 15 | – | – | –
– | – | – | 2.61 | – | 5.3 | – | COc1c(O)cc2c(c1OC)-c1ccc(SC)c(=O)cc1C(NC(=O)C(F)(F)F)CC2 (configuration not stated) | – | – | – | – | – | – | – | –
– | – | – | 1.7 | – | 5.1 | – | COc1cc2c(c(OC)c1OC)-c1cc/c(=N/CCF)c(O)cc1C(NC(C)=O)CC2 (configuration not stated) | 0.023 | 0.15 | 4.8 | 0.47 | 32 | – | – | –
– | – | – | 1.82 | – | – | 44 | COc1cc2c(c(OC)c1OC)-c1ccc(=O)c(O)cc1C(NC(=O)C(F)(F)F)CC2 (configuration not stated) | 3 | 3 | 20 | 6 | 4.9 | – | – | –
– | – | – | 1.72 | – | 5.4 | – | COc1cc2c(c(OC)c1OC)-c1ccc(OC)c(=O)cc1[C@@H](NC(=O)C(F)(F)F)CC2 | 0.004 | 0.01 | 0.8 | 0.04 | 14 | – | – | –
